An excerpt weighted towards active compounds, which were near 1.8% of everything screened.
H9c2 TAG inh – inhibitors of triacylglycerol accumulation, primary screen, cell-based, uHTS, fluorescence, H9c2. H9c2 cells, Nile Red lipid (TAG) fluorescence; cells loaded with 200 µM oleic acid. inhibition, % at 12.5 µM. actives 0.66% (n = 230,000);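 active means pattern-corrected inhibition of lipid staining of at least 50% with the nuclear-stain viability signal not falling by more than 50%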
hiPSC survival – enhancers of single-cell hiPSC survival, primary screen, ATPlite luminescence | 100% = ROCK inhibitor wells, 0% = DMSO | survival enhancement, % at 20 µM | actives 0.044% (n = 360,000) | AID 602274, 2012; in the data active means survival enhancement above about 18%;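 further: cells exposed to compounds for 16 hours before the ATP read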
Gli-Sufu antag – Gli-Sufu pathway antagonists, primary screen, luciferase luminescence, Sufu-KO-LIGHT cells, uHTS; Sufu-KO-LIGHT fibroblasts, Gli luciferase reporter luminescence; inhibition, % at 5 µM; actives 0.74% (n = 340,000);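 active means inhibition above about 55%, limit read from the data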
Jurkat NFkB inh – inhibitors of induced NF-kB luciferase reporter, primary screen, TCR NF-kB activation inhibitor project, cell-based, luminescence, uHTS; Jurkat, PMA/ionomycin-induced NF-kB luciferase reporter; inhibition, % at 4 µM; actives 0.53% (n = 330,000); AID 435003, 2010; in the data active means inhibition above about 50%
Hep lipid drop – inhibitors of hepatocyte lipid droplet formation, primary screen, imaging, high-throughput imaging, BODIPY stain | AML12 mouse hepatocytes, oleate lipid droplets | inhibition, % at 6.5 µM | actives 0.4% (n = 240,000) | AID 1656, 2009;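 active means lipid droplet intensity inhibited by at least 50%, with more than 500 cells counted; inconclusive means wells with under 300 cells, treated as cytotoxic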
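material = mouse AML12 hepatocyte cell line, fixed after treatment | also added = 100 µM oleic acid challenge | doses = compound at 6.5 µM only | schedule = overnight exposure | technique = Image-based BODIPY and DAPI two-channel analysis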
697 NFkB inh – inhibitors of PMA/ionomycin-induced NF-kB reporter, 697 cells, primary screen, B-cell NF-kB inhibitor project, cell-based, luminescence, uHTS; 697 B-cell NF-kB luciferase reporter, 16 h; inhibition, % at 4 µM; actives 0.33% (n = 330,000); AID 435022, 2010; in the data active means inhibition above about 35%
Jurkat NFkB conf – PMA/ionomycin-induced NF-kB reporter inhibitors, Jurkat retest, confirmation, T-cell NF-kB inhibitor project, cell-based, luminescence, single concentration; shares compounds with Jurkat NFkB inh; Jurkat NF-kB luciferase, 16 h; inhibition, % at 4 µM; actives 27% (n = 2,700); AID 435020, 2010;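 active means inhibition reaching about 45% at 4 µM in either replicate, limit read from the data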
Numbers stand for hits; . = inactive; ? = inconclusive; / = not tested or not shown.

SMILES | H9c2 TAG inh | hiPSC survival | Gli-Sufu antag | Jurkat NFkB inh | Hep lipid drop | 697 NFkB inh | Jurkat NFkB conf
COc1ccccc1NC(=O)CSc1nccn1Cc1ccccc1 | . | . | . | . | . | . | /
Cc1ccc(S(=O)(=O)N2c3ccccc3-c3c(ssc3=S)C2(C)C)cc1 | / | . | . | . | . | . | /
CC(Sc1nc2ccccc2[nH]1)C(=O)NC1CCCCC1C (stereo unspecified) | . | . | . | . | . | . | /
Cc1nnc(NC(=O)C2COc3ccccc3O2)s1 (stereo unspecified) | . | . | . | . | / | . | /
COc1cccc(C(=O)Nc2ccc3c(C)cc(=O)oc3c2)c1 | . | . | . | . | . | . | .
O=c1c2ccccc2oc2cc(C#CC3(O)CCCCC3)ccc12 | . | . | . | . | / | . | /
C[C@@H]1CN([C@@H](C)CO)C(=O)CCCn2nncc2CO[C@H]1CN(C)C(=O)OCc1ccccc1 | . | . | / | / | / | / | /
O=C(Nc1ccc(N2CCN(C(=O)c3cccs3)CC2)cc1)c1ccco1 | / | . | . | . | . | . | /
Cc1ccc(C2=Nc3ccccc3N=C(C(Cl)Cl)C2)cc1 | . | . | . | . | . | . | .
CC(=NCCc1c(C)[nH]c2ccc(C)cc12)C1=C(O)CC(c2ccccc2)CC1=O (stereo unspecified) | / | . | . | 56 | . | . | .
Cc1ccc(S(=O)(=O)Nc2cccc3cccnc23)cc1 | . | . | 63 | 92 | / | . | .
O=C(CC(Cc1ccccc1)C(=O)O)Nc1ccc(F)cc1 (stereo unspecified) | / | . | . | . | . | . | /
Cc1ccsc1C(=O)N1CCC1(C)C(=O)NCc1cccnc1 (stereo unspecified) | . | . | / | / | / | / | /
FC(F)(F)c1cnc(/C=C/Nc2ccccc2Cl)c(Cl)c1 | / | . | . | . | / | . | /
CCN1C(=O)C(=CC=CN(C)c2ccccc2)SC1=S | . | . | / | / | / | / | /
O=[N+]([O-])c1ccc(N/N=C/c2cccc(O)c2O)cc1 | / | . | . | 81 | . | . | .
O=C(C[C@@H]1C/C=C\C[C@H](Cc2ccc(F)cc2)C(=O)OC[C@@H](c2ccccc2)NC1=O)NCCO | . | . | . | . | / | . | /
COc1cccc(Cn2c(-c3nonc3N)nc3ccccc32)c1 | . | . | . | 51 | . | . | .
Cc1cc(C)nc(/N=C(\N)Nc2ccc(OCCC(C)C)cc2)n1 | / | . | . | 61 | . | . | .
COc1cc(NC(=O)N2CCNC2=O)cc(C(=O)Nc2cccc(C(F)(F)F)c2)c1 | / | . | . | 67 | . | . | 51
CCN(CC)c1ccc(/C=N/N=C(N)N)c(O)c1 | . | . | . | 77 | ? | . | .
O=S(=O)(c1ccc(Cl)cc1)c1snnc1-c1ccccc1 | . | . | . | 53 | . | . | .
COC(=O)[C@]1(C)N[C@H](CN(C)C(=O)C2CCCCC2)[C@@H]2C(=O)N(Cc3ccccc3)C(=O)[C@@H]21 | . | . | . | . | / | . | /
Nc1ccc(-c2nc3cc(N)ccc3s2)cc1 | . | . | . | . | . | . | .
COC(=O)c1sc(N2CCN(c3ccc(Cl)cc3)CC2)nc1N | / | . | . | 61 | . | . | .
SMILES | H9c2 TAG inh | hiPSC survival | Gli-Sufu antag | Jurkat NFkB inh | Hep lipid drop | 697 NFkB inh | Jurkat NFkB conf
Cc1ccc(NC(=O)Nc2ccnc(-c3cccnc3)n2)cc1 | . | . | . | 62 | . | . | 47
Clc1cccc(OCCCN2CCCC2)c1Cl | . | . | . | . | . | . | /
COc1ccc(C(=O)CSc2ccc(-c3ccccc3)nn2)cc1 | / | . | . | . | . | . | /
COc1ccc(C(=O)c2c(NC(C)=O)sc3c2CCN(C(=O)OC(C)(C)C)C3)cc1 | . | . | . | . | . | . | /
CC(C)CC(=O)N1CCC(N(CCc2ccccc2)Cc2ccccc2)CC1 | . | . | . | . | . | . | /
COC(=O)c1c(N)sc(C(=O)NCCc2ccccc2)c1C | . | . | . | . | . | . | /
CCCCn1c2c(c(=N)c3c1CCC3)CCC2 | / | . | . | 58 | / | . | 48
Cn1cc(S(=O)(=O)N2CCOCC2)cc1C(=O)O | . | . | . | . | / | . | /
O=C(Cn1nc(C(=O)O)c2ccccc2c1=O)Nc1cc(C(F)(F)F)ccc1-n1cncn1 | . | . | . | . | / | . | /
CC1CCN(C(=O)c2ncn3c2c(=O)[nH]c2cccnc23)CC1 | . | . | / | / | / | / | /
COc1cc2c(cc1OC)CN(C(=O)c1ccc3nc[nH]c3c1)CC2 | . | . | . | 61 | . | . | .
Cc1ccc(S(=O)(=O)N(C)C)cc1NC(=O)C(C)N(C)Cc1sccc1C (stereo unspecified) | / | . | . | . | . | . | /
C=CCNc1nc(-c2ccc3c(c2)OCCO3)cs1 | . | . | . | . | . | . | .
CCCCC(=O)NC(c1ccc(C(C)C)cc1)c1ccc2cccnc2c1O (stereo unspecified) | / | . | . | 61 | / | . | 82
COc1nc(C)ccc1-c1noc(-c2ccco2)n1 | / | . | . | . | . | . | .
C/C(=N/NC(=O)c1ccco1)c1ccc(NC(=O)c2ccc(F)cc2)cc1 | / | . | . | . | . | . | /
Cc1cc(Br)ccc1NC(=O)CN(C)C(=O)C1CSC2(C)CCC(=O)N12 (stereo unspecified) | . | . | . | . | / | . | /
O=C(Nc1ccc(N2CCN(C(=O)c3cccs3)CC2)cc1)c1ccc([N+](=O)[O-])o1 | . | . | / | 52 | . | . | .
COc1nc(-c2cccs2)cc(-c2ccc(C)cc2)c1C#N | / | . | . | 57 | / | . | .
COc1ccc(N2CCN(C(=O)NC(=O)c3ccc(Cl)cc3)CC2)cc1 | . | . | . | . | . | . | /
Cn1c(=O)[nH]c(=O)c2c1nc([N+](=O)[O-])n2Cc1ccccc1 | . | . | . | . | . | . | /
CCN(CC)c1ccc(/C=N/NC(=O)c2nnn(-c3nonc3N)c2C(C)C)c(O)c1 | / | . | 92 | 63 | . | . | 50
O=C(NCC1CCCO1)c1ccc2c(=O)n(CC3CCCO3)c(SCC(=O)N3CCCC3)nc2c1 (stereo unspecified) | . | . | / | . | . | . | /
CCOC(=O)N1CCN(c2c(NCc3ccc(F)cc3)c(=O)c2=O)CC1 | . | . | . | 61 | . | . | .
Cc1cc(C)nc(/N=C(\N)Nc2ccc(OCc3ccccc3)cc2)n1 | . | . | . | 51 | . | . | .
COc1cccc(/C=N/Nc2ccc(C(=O)O)cc2)c1O | . | . | 73 | 88 | . | . | 57
Cc1ccc(C(=O)Nc2ccnc(-c3cccnc3)n2)cc1 | . | . | . | . | . | . | /
Cc1ccc(/C=C/C(=O)c2c(C)nc3ccccn23)cc1 | / | . | . | . | / | . | /
Cc1cc(NC(=O)COC(=O)C(C)Oc2ccc(Cl)cc2Cl)no1 (stereo unspecified) | / | . | . | . | . | . | /

Source: PubChem BioAssay
